High-throughput results: PubChem, several laboratories
The list is not random: actives were taken first. Their share in the collection is about 2%.
FID counter – displaces DNA intercalator in HCV helicase counter-screen. DNA fluorescent intercalator displacement, fluorescence. inhibition, % at 7.9 µM. hit rate 0.17% among 290,000; in the data active = inhibition above about 37%;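 note: 0% = vehicle and 100% = reference compound; higher means more ethidium bromide displaced from hairpin DNA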
PABP1 MLLE inh – blocks PAM2 peptide binding to the PABP1 MLLE domain | P11940 | inhibition, % at 20 µM | GST-MLLE / FITC-PAM2 fluorescence polarization | AID 588489 | hit rate 0.36% among 360,000; in the data active = inhibition above about 35%, passing the limit was not always enough;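 note: plate controls were DMSO wells with GST-MLLE for no effect and wells lacking GST-MLLE protein for full effect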
HCV NS3 hel inh – inhibitors of Hepatitis C virus NS3 helicase; NS3 helicase DNA unwinding, Cy5 molecular beacon fluorescence; inhibition, % at 10.9 µM; hit rate 0.56% among 290,000;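 active = inhibition above the mean of all tested compounds plus 3 SD, set per campaign, cut at about 35% in these data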;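 note: 0% = DMSO wells and 100% = thioflavine S control wells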
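Test system: hepatitis C virus NS3 helicase domain fragment enzyme. Also added: annealed dual-labelled DNA beacon duplex, ATP-started. Timing: 60 min unwinding reaction at 25 °C after ATP addition. Technique: Cy5 fluorescence. Measure: % inhibition of unwinding.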
PABP FP inh – PABP-poly(A) binding inhibition | P11940 | PABP-poly(A) RNA binding, fluorescence polarization | inhibition, % at 35 µM | hit rate 1% among 290,000 | AID 2014;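 note: calls also rest on retests at 20 µM and on dose response follow-up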
eIF4H inh – inhibitors of RNA binding by human eIF4H; Q15056; eIF4H fluorescence polarization binding assay; inhibition, % at 35 µM; hit rate 0.94% among 290,000; AID 2012;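 note: calls also rest on retests at 20 µM and on dose response follow-up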
HCV core dimer – HCV core protein dimerization inhibition; TR-FRET GST/Flag-core106 dimerization, 1536-well; inhibition, % at 5 µM; hit rate 0.33% among 300,000; AID 1899;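 active = inhibition above the mean of all tested compounds plus 3 SD, set per screening campaign, cut at about 45% in these data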
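test system = GST/Flag-tagged HCV core106 proteins | probe or stimulus = Eu donor and XL665 acceptor anti-tag antibodies | times = compound-protein-antibody incubation 4 h at 22.5 °C | signal = TR-FRET, excitation 340 nm, emission 617 and 671 nm | measure = percent inhibition of core106 dimerization signal | controls = wells lacking GST-core106 and wells with excess unlabelled core106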
Numbers without * were called inactive; ? = inconclusive; . = not tested or not shown. Unless noted, the rule behind the calls is not given here.

SMILES	FID counter	PABP1 MLLE inh	HCV NS3 hel inh	PABP FP inh	eIF4H inh	HCV core dimer
Cc1cc(=O)[nH]c(Nc2cccc(F)c2)n1	-3	-5	7	-11	9	-5
N#Cc1ccsc1NC(=O)C1=COCCO1	.	-11	.	.	.	.
CC1(C)OC(=O)C2=C(C[C@@H](C3CCCCC3)O[C@H]2c2ccc(Cl)cc2)O1	.	2	.	.	.	.
C/C(C/C(C)=C1/SC(=S)NC1=O)=C1\SC(=S)NC1=O	-10	-27	29	20	66	.
Cn1c(N)c(C(=O)COC(=O)c2cc(-c3ccco3)nc3ccccc23)c(=O)n(C)c1=O	-12	6	9	21*	?	.
NS(=O)(=O)c1cccc(NC(=O)COC(=O)Cc2ccc(S(=O)(=O)N3CCCCC3)s2)c1	-13	-17	28	-5	14	31
CN(c1ccc(O)cc1)c1nc(-c2cccs2)cs1	2	0	9	0	-7	0
Cn1c(SCC(=O)Nc2sccc2C#N)nnc1-c1ccccc1	-10	-26	8	42	40	49*
O=C(NCC1CCCCC1)c1cc2ccccc2cc1O	-15	-2	10	4	-19	4
CCOC(=O)c1ccc(NC(=O)CC2SC(=NC)N(C)C2=O)cc1 (stereo unspecified)	-11	1	6	-3	-10	-2
CN1CCN(S(=O)(=O)c2ccc(NC(=S)NC(=O)C(C)(C)C)cc2)CC1	5	40*	-5	-10	-3	-2
CC(C)NC(=O)c1ccc(CN2CCC(Cc3ccccc3)CC2)cc1	11	3	3	1	8	-9
CC1CCN(C(=O)c2[nH]cnc2C(=O)Nc2ccc(Cl)cc2)CC1	.	-11	.	.	.	.
Cc1ccc(-c2cc(C(=O)N/N=C/c3ccc([N+](=O)[O-])o3)c3ccccc3n2)o1	-28	-2	16	32*	76*	.
O=C(OCc1ccco1)c1ccc(S(=O)(=O)N2CCCCC2)cc1	-10	12	16	4	45	80*
CCCCC1=CC2=CC(=O)C(C)(OC(=O)CC)C(=O)C2=CN1Cc1ccco1 (stereo unspecified)	.	6	.	64*	70*	20
CCN(CC)CCCNC(=O)c1ccc(N2CCCCC2)c(NS(=O)(=O)c2ccc(C)cc2)c1	51*	0	-28	4	1	-7
CCOC(=O)c1ccc(NC(=O)CC2Sc3ncnn3C2=O)cc1 (stereo unspecified)	-27	42*	15	-12	-2	-1
CCc1nc2ccc(C(=O)NCCCN(C)C)cn2c1N(CC)CCOC	.	13	.	.	.	.
Nc1ccccc1-n1c(=O)n(Cc2ccccc2F)c(=O)c2[nH]cnc21	-5	9	6	0	2	2
CC1=C(C(=O)N(C(C)C)C(C)C)CC(CC(=O)NCc2cccs2)C(=O)N1Cc1ccc(C(C)(C)C)cc1 (stereo unspecified)	.	-6	.	.	.	.
COc1ccc(CNC(=O)COC(=O)c2ccc(OCc3c(C)noc3C)cc2)cc1OC	-35	-30	-1	-8	90*	-3
Oc1ccc(O)c(Cc2nc3ccccc3s2)c1	-11	-4	13	6.5*	82*	-3
COc1ccc(CCCN2CCC(CN3CCNC(=O)C3=O)CC2)cc1OC	.	3	.	.	.	.
Cc1cc(C(=O)CSc2nnc(-c3ccc(OC(F)F)cc3)o2)c(C)n1Cc1cccs1	5	-118	12	85*	57*	34
SMILES	FID counter	PABP1 MLLE inh	HCV NS3 hel inh	PABP FP inh	eIF4H inh	HCV core dimer
CSCc1ccc(C(=O)OCC(=O)NC2CCCC2)o1	.	-4	.	.	.	.
COc1cc(CCC(N)c2cccc(O)c2)cc(OC)c1OC (stereo unspecified)	.	-9	.	.	.	.
CCn1c(C)cc(=S)c2ccccc21	2	40*	-4	21	0	7
COc1c(C=O)cc2c3c1CCCN3CCC2	-4	-8	8	0	0	9
COCc1ccc(CN2CCc3c([nH]c4ccccc34)C2CC(C)C)o1 (stereo unspecified)	-8	-13	-2	119*	67	3
COc1ccc(OC)c(/C=N/NC(=O)CCc2ccc(O)c(O)c2)c1	2	6	14	71*	21*	-12
CC(/C=C/c1ccco1)=N\NC(=O)CNc1cccc(C)c1	-10	0	12	2.2*	95*	9
Cc1cc(C)n(-c2cc(N3CCN(S(=O)(=O)c4ccc5ccccc5c4)CC3)ccc2[N+](=O)[O-])n1	-21	-13	-9	-3	-11	54*
COCCn1c(=N)c(C(=O)NCc2ccco2)cc2c(=O)n3cc(C)ccc3nc21	-1	69*	7	48	107*	10
COC(=O)c1ccccc1Oc1cc(C(F)(F)F)nc(-c2ccccn2)n1	.	-14	.	.	.	-6
CCCCCCCn1c2c(c(=N)c3ccccc31)CCC2	13	-99	-28	62*	-4	3
CCOC(=O)c1c(-c2ccco2)csc1NC(=O)COC(=O)c1cnc(C)cn1	.	13	.	.	.	52*
O=C(NNC(=O)c1ccccc1Br)c1ccc2nc[nH]c2c1	-8	0	11	69*	84*	0
CC1CC1C(=O)OCC(=O)Nc1ccc2[nH]c(=O)[nH]c2c1 (stereo unspecified)	0	-13	6	18*	?	4
O=[N+]([O-])c1cc(F)cc(F)c1Nc1cc(F)cc(F)c1	.	0	.	.	.	.
COCCNC(=S)N1CCC2CC1c1cc(-c3ccc4c(c3)OCO4)ccc12 (stereo unspecified)	.	-136	.	.	.	.
Cc1ccc(OCCCC(=O)N(C)CC(=O)Nc2c(C)cccc2C)cc1	.	-40	.	.	.	.
C=CCSc1nnc(NC(=O)c2cn(CC)c3nc(C)ccc3c2=O)s1	-2	-100	8	53*	49	10
Cc1ccc(NC(=O)CSc2nnc(C3CC3)n2C)cc1S(=O)(=O)N1CCCCC1	.	0	.	.	.	.
Cc1ccc2cc(CCNC(=O)c3ccco3)c(=O)[nH]c2c1	-5	-1	3	-10	4	4
Cc1nn(C(=O)c2cc([N+](=O)[O-])ccc2Cl)c(C)c1Br	-3	3	26	7	-6	-7
COc1ccc(S(=O)(=O)Nc2ccc(O)c3ccccc23)cc1	5	38*	9	18	1	-2
O=C(Nc1cccc(Cl)c1)Nc1sccc1-c1nc2ccccc2s1	2	-100	5	12*	79	-5
CCN(CC)C(=O)CC(c1cc(OC)c(OC)c(OC)c1)c1c(OC)cc(OC)c2c(-c3ccccc3)cc(=O)oc12 (stereo unspecified)	.	-3	.	46*	103*	26
